Calls of active or inactive are those of the source. No cut-off for these calls is given here.
Legend:
[1] = system: Canis familiaris; test: Activity index by dog hypotension screen assay at 10 ug/Kg per min for 15 min.; type: functional, Canis lupus familiaris
[2] = system: Canis familiaris; test: Percent inhibition by dog hypotension screen assay at 10 ug/Kg per min for 15 min.; type: functional; details: Canis lupus familiaris, 0.25 h
[3] = species: Rattus norvegicus; test: Inhibitory dose by PCA test […].; type: functional; details: read-out: ID50 (the source's name)
Summary of the method: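 Rat passive cutaneous anaphylaxis. Female rats (100 g) sensitized intradermally with 0.1 mL rat anti-egg albumin reaginic serum diluted in saline. After 24 h, rats were challenged i.v. with egg albumin, Evans Blue and saline, with the compound in saline given in the same injection. Reactions measured at 20 min; groups of five. ID50 taken from a log-dose regression of 20–80% inhibition.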

[4] = species: Rattus norvegicus; test: Potency ratio to that of sodium cromoglycate (1.0) using PCA test.; type: functional
Summary of the method: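 Passive cutaneous anaphylaxis in female rats sensitized with reaginic anti-egg albumin serum and challenged i.v. at 24 h with antigen plus Evans Blue. Compound in saline was co-injected with antigen; groups of five. Sodium cromoglycate ID50 was determined in each experiment. Potency ratio = ID50(sodium cromoglycate)/ID50(compound), with ID50s from regression lines of inhibition against log dose.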

[5] = system: Canis familiaris; test: Activity index was evaluated by dog hypotension screen assay at 20 ug/Kg per min for 15 min; type: functional, Canis lupus familiaris
[6] = system: Canis familiaris; test: Activity index was evaluated by dog hypotension screen assay at 50 ug/Kg per min for 15 min; type: functional, Canis lupus familiaris
[7] = system: Canis familiaris; test: Percent inhibition was evaluated by dog hypotension screen assay at 50 ug/Kg per min for 15 min; type: functional; details: Canis lupus familiaris, 0.25 h
[8] = system: Canis familiaris; test: Percent inhibition was evaluated by dog hypotension screen assay at 10 ug/Kg per min for 15 min; inactive; type: functional, organism-based; details: Canis lupus familiaris
Summary of the method: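 In anaesthetized beagles (pentobarbitone 30 mg/kg i.v.), hypotensive responses to a standardized bolus of sodium cromoglycate were established. Test compound was infused i.v. for 15 min, and the cromoglycate bolus was repeated at the end of the infusion and every 30 min over 3 h. Percent inhibition was expressed as area under the curve over 3 h; single experiments.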

Compound | Activity index [1] | inhibition in vivo at 10 µg/kg/min [2] [%] | ED50 [3] [mg/kg] | Potency ratio [4] | Activity index [5] | Activity index [6] | inhibition in vivo at 50 µg/kg/min [7] [%] | inhibition [8]
CCCc1c2nc(C(=O)[O-])ccc2cc2c(=O)cc(C(=O)[O-])oc12.[Na+].[Na+] | 3.8 | 38 | 7.11 | 0.35 | – | – | – | –
CCCc1c(C(=O)[O-])nc2c(CCC)c3oc(C(=O)[O-])cc(=O)c3cc2c1O.[Na+].[Na+] | 0.6 | 6 | 0.14 | 10.9 | – | – | – | –
CCCc1c2nc(C(=O)[O-])cc(N)c2cc2c(=O)cc(C(=O)[O-])oc12.[Na+].[Na+] | – | – | 0.31 | 8.25 | 4.1 | – | – | –
CCCc1c2nc(C(=O)[O-])cc(N3CCCC3)c2cc2c(=O)cc(C(=O)[O-])oc12.[Na+].[Na+] | 5.7 | 57 | 0.86 | 4.13 | – | – | – | –
CCCc1c2nc(C(=O)[O-])cc(O)c2cc2c(=O)ccoc12.[Na+] | – | – | 0.78 | 6.5 | – | – | – | –
CC(C)CCn1c(C(=O)O)cc(=O)c2cc3c(=O)cc(C(=O)O)oc3cc21 | – | – | 2.05 | 0.54 | – | 1.4 | 68 | –
CCCc1c2nccc(Cl)c2cc2c(=O)cc(C(=O)[O-])oc12.[Na+] | 4.8 | 48 | 5.38 | 0.2 | – | – | – | –
CCCc1c2nc(C(=O)[O-])cc(OCC)c2cc2c(=O)cc(C(=O)[O-])oc12.[Na+].[Na+] | 3.2 | 32 | 0.3 | 8.47 | – | – | – | –
CCCc1c2nc(C(=O)[O-])cc(Oc3ccccc3)c2cc2c(=O)cc(C(=O)[O-])oc12.[Na+].[Na+] | 6.8 | 68 | 1.12 | 1.75 | – | – | – | –
CCCc1c2nc(C(=O)[O-])cc(NCC)c2cc2c(=O)cc(C(=O)[O-])oc12.[Na+].[Na+] | 4.2 | 42 | 0.18 | 13.8 | – | – | – | –
CCCc1c2nc(C(=O)[O-])cc(OC)c2cc2c(=O)cc(C(=O)[O-])oc12.[Na+].[Na+] | 4.3 | 43 | 0.3 | 8.35 | – | – | – | –
CC=Cc1c2oc(C(=O)O)cc(=O)c2cc2c(=O)cc(C(=O)O)n(CC)c12 | – | 84 | – | – | – | – | – | –
CCCc1c2nc(C(=O)[O-])cc(Br)c2cc2c(=O)cc(C(=O)[O-])oc12.[Na+].[Na+] | 4.8 | 48 | 0.55 | 4.62 | – | – | – | –
CCCc1c(C(=O)[O-])nc2c(CCC)c3oc(C(=O)[O-])cc(=O)c3cc2c1Cl.[Na+].[Na+] | 0 | – | 2.45 | 1.14 | – | – | – | inactive
CCCc1c2nc(C(=O)[O-])cc(S(=O)(=O)c3ccccc3)c2cc2c(=O)cc(C(=O)[O-])oc12.[Na+].[Na+] | 3.9 | 39 | 0.3 | 9.9 | – | – | – | –
CCCc1c2nc(C(=O)[O-])cc(Sc3ccccc3)c2cc2c(=O)cc(C(=O)[O-])oc12.[Na+].[Na+] | 6.6 | 66 | 1.87 | 1.78 | – | – | – | –
